# Screens from PubChem.
# CHT inh: inhibitors of human choline transporter CHT; CHT-expressing cells, membrane potential dye, choline response; hits give low values; 310,000 compounds, 0.86% hits; High affinity choline transporter 1 (Homo sapiens), Q9GZV3; B-score at 10 µM; AID 488975, 2010;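 active = B-score over 3 SD under the library average, and starting fluorescence ratio not unusually high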;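 note: choline stimulus applied at its EC90 after an EC20 pre-addition; B-score computed on integrated fluorescence ratio after choline addition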
# NR2E3 ag-1: inhibitors of NR2E3-RetCOR corepressor binding, primary screen, NR2E3 agonist project, biochemical, TR-FRET, GST-NR2E3, biotin-RetCOR. Photoreceptor-specific nuclear receptor (Homo sapiens), Q9Y5X4. 1536-well. inhibition of corepressor binding, % at 4.78 µM. 320,000 compounds, 0.12% hits. AID 2300, 2010;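 active = percent inhibition above the cutoff of mean plus 3 SD of all tested compounds, set per screening campaign, cut at about 20% in these data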;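 note: 0% = DMSO wells and 100% = biotin wells as full block of FRET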
# Target sequence (Q9Y5X4 whole entry, looked up): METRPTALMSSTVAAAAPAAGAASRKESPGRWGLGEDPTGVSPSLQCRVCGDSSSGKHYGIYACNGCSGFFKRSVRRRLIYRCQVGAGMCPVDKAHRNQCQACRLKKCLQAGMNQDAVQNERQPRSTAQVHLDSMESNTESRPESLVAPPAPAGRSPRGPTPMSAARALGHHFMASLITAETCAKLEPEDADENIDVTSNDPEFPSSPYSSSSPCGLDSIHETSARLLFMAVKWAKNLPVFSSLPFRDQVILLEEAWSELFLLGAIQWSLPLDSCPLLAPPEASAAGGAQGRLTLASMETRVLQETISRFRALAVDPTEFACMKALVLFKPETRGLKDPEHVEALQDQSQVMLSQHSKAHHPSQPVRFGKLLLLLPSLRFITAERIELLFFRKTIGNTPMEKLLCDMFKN
#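 Material: NR2E3–RetCOR corepressor complex / Amount: 1.35 nM GST-NR2E3 / Medium: Tris pH 7.5 / Compound: single nominal compound dose of 4.8 µM / Incubation: 5 h at 4 °C / Technique: TR-FRET, Eu(K)-anti-GST donor, streptavidin-D2 acceptor, ex 340, em 617/671 nm / Read-out basis: percent loss of FRET ratio relative to control wells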
# CHT PAM: CHT positive allosteric modulators, primary screen, cell-based, membrane potential dye, choline EC20 | 310,000 compounds, 0.49% hits | B-score at 10 µM | CHT-expressing cells; hits give high values; LV-AA mutant CHT in HEK293 cells | AID 488977, 2010 | High affinity choline transporter 1 (Homo sapiens), Q9GZV3;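 active = initial fluorescence not abnormally high and integrated response B-score, plate-corrected, over 3 SD above library mean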
# COUP-TFII inh: NR2F2 transcriptional activity inhibitors, primary screen, cell-based, luciferase reporter, HEK293T, luminescence; COUP transcription factor 2 (Homo sapiens), P24468; HEK293T NGFI-A luciferase reporter; inhibition, % at 8.6 µM; 370,000 compounds, 0.7% hits;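 active = inhibition above a per-plate cutoff, mean inhibition of test wells between control levels plus 3 SD, cut at about 38% in these data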;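 note: cells cotransfected with COUP-TFII expression vector driving the NGFI-A reporter; 0% = median of COUP-TF2 test wells and 100% = reporter-only cells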
# NR2E3 ag-2: NR2E3 agonists in two-hybrid cells, primary screen, cell-based, luminescence, CHO-S, Gal4-NCOR/VP16-NR2E3. inhibition of corepressor binding, % at 3.98 µM. 360,000 compounds, 0.35% hits. luciferase. Photoreceptor-specific nuclear receptor (Homo sapiens), Q9Y5X4;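 active = inhibition above the mean of all tested compounds plus 3 SD, cut at about 70% in these data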;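 note: 0% = DMSO with NR2E3 transfected cells and 100% = cells lacking NR2E3 construct; higher means lower luciferase signal from less NR2E3 corepressor binding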
# GalR3 antag: GalR3 antagonists in HEK293 cells, primary screen, cell-based, fluorescence readout; 360,000 compounds, 0.44% hits; inhibition, % at 3 µM; HEK293 GalR3-CNG cAMP membrane potential fluorescence; galR3 body fused to GalR1 C-terminus; AID 651719, 2012;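 active = inhibition above the screen-wide average plus 3 SD, cut at about 13% in these data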;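 note: forskolin and galanin both at EC90 stimulate the cells; cAMP rise reported by CNG channel membrane potential dye signal; 0% = forskolin plus galanin with DMSO and 100% = forskolin alone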
# GalR3 conf: GalR3 antagonist hit confirmation, cell-based, fluorescence, triplicate; AID 652245, 2013; inhibition, % at 3 µM; 1,600 compounds, 59% hits; shares compounds with GalR3 antag; HEK293 GalR3 CNG cAMP biosensor, membrane potential fluorescence; galR3 fused to GalR1 carboxy tail; challenged with forskolin and galanin at EC90;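 active = inhibition above the primary screen's cutoff, the mean inhibition of all screened compounds plus 3 SD, cut at about 13% in these data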;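 note: 0% = forskolin plus galanin and 100% = forskolin alone with DMSO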
# HEK-CNG parental: nonspecific cAMP agonists in parental HEK-CNG cells, counter-screen for GalR3 antagonist project, cell-based, fluorescence, high throughput; shares compounds with GalR3 antag; HEK293-CNG parental cells, cAMP membrane potential fluorescence; normalised: DMSO wells 0%, forskolin wells 100%; activation, % at 3 µM; 1,600 compounds, 10% hits; AID 652268, 2013; in the data active = activation above about 1.3%
# VP16 Luc counter: Gal4-VP16 luciferase reporter inhibitors, counter-screen for COUP-TFII antagonist project, cell-based, luminescence, HEK293; shares compounds with COUP-TFII inh; inhibition, % at 8.5 µM; 2,500 compounds, 25% hits; AID 687007, 2013; in the data active = inhibition above about 13%
# COUP-TFII conf: NR2F2 transcriptional activity inhibitors, confirmation, cell-based, luciferase reporter, HEK293, triplicate; shares compounds with COUP-TFII inh; HEK293 NGFI-A luciferase reporter, luminescence; inhibition, % at 8.5 µM; 2,500 compounds, 45% hits; AID 687008, 2013;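 active = mean inhibition over three repeats above a set limit taken from the earlier primary screen, cut at about 38% in these data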;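 note: 100% = cells given the luciferase reporter alone without the COUP-TF2 vector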
# Starred values were filed as active, the others as inactive; i = inactive; . = not tested or not shown. The list is not random: actives were taken first. Their share in the collection is about 2.3%.
SMILES,CHT inh,NR2E3 ag-1,CHT PAM,COUP-TFII inh,NR2E3 ag-2,GalR3 antag,GalR3 conf,HEK-CNG parental,VP16 Luc counter,COUP-TFII conf
CCCCOc1ccc(C(=O)NC2CCCCN(CC)C2=O)cc1 (stereo not given),.,.,.,-4,.,.,.,.,.,.
O=[N+]([O-])c1ccc(C[n+]2ccccc2)cc1,i,3,i,-3,16,-2,.,.,.,.
COc1ccc2[nH]cc(C(C)c3ccccc3O)c2c1 (stereo not given),.,.,.,-8,.,.,.,.,.,.
O=C1/C(=C/c2cccnc2)CC/C1=C\c1cccnc1,i,4,i,-3,-6,-4,.,.,.,.
O=C(NC1CCN(Cc2ccccc2)CC1)c1cccc(S(=O)(=O)Nc2ccc(F)cc2)c1,.,1,.,55*,-5,17*,54*,0,3,34
NS(=O)(=O)c1ccc(NC(=S)N2CCN(c3ccc(Cl)c(Cl)c3)CC2)cc1,i,1,i,38*,39,21*,37*,-2,13*,24
O=S(=O)(c1ccccc1F)N1CCC(c2nc3ccccc3o2)CC1,.,.,.,9,.,.,.,.,.,.
Cc1ccc(CNC(=O)O[C@H]2CC[C@@]34CCCN3C(=O)CCC[C@H]4[C@H]2C)cc1,.,.,.,-3,.,.,.,.,.,.
CC(=O)Nc1ccc(C(CCCc2ccccc2)C2=CCCCC2)cc1 (stereo not given),.,.,.,5,.,.,.,.,.,.
O=C(Nc1ccc(-c2nc3ccccc3o2)cc1)c1ccc(N2C(=O)C3C4C=CC(C4)C3C2=O)cc1 (stereo not given),i,-9,i,41*,-6,61*,110*,-1,-20,40*
COc1ccc(C(O)c2nc3ccccc3n2C)cc1OC (stereo not given),i,0,i,47*,40,95*,33*,0,1,32
O=C(c1ccc(CNS(=O)(=O)c2ccccc2)cc1)N1CCN(Cc2ccccc2)CC1,i,3,i,58*,12,21*,10,0,-4,16
C=CCn1c(=N)c(C#N)cc2c(=O)n3ccccc3nc21,i,-1,i,-4,-36,-4,.,.,.,.
CCc1ccc(CN2CCN(C(=O)c3cccc(OC)c3OC)CC2)cc1,i,3,i,54*,5,98*,101*,0,-6,40*
Clc1ccc(OCCSCc2nc3ccccc3[nH]2)cc1,i,1,i,1,25,-1,.,.,.,.
COc1ccc(C)cc1NC(=O)CSc1nnc(-c2n[nH]c3c2CCC3)n1N,.,.,.,12,.,.,.,.,.,.
